Activity calls are given as the source filed them. No cut-off for these calls is given here.
Experiments:
CHO [1] = assay: Cytotoxicity against CHO cells expressing OATP1B3 haplotype 1 after 48 hrs by […] CellTiter-Glo assay; assay type: functional, cell-based; details: Cricetulus griseus
In short: (§1)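 Seeded at 1600 cells/well, 24 h culture, then 5 mM sodium butyrate induction for 24 h. Cells then exposed to a range of compound concentrations for 48 h in medium with 10% FBS. CellTiter-Glo readout, expressed as percent of DMSO control. IC50 from at least three independent experiments, mean ± SEM.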

CHO [2] = assay: Cytotoxicity against CHO cells expressing OATP1B1*1b after 48 hrs by […] CellTiter-Glo assay; assay type: functional, cell-based; details: Cricetulus griseus; in short: as §1
CHO [3] = assay: Cytotoxicity against wild type CHO cells after 48 hrs by […] CellTiter-Glo assay; assay type: cell-based, Cricetulus griseus; details: for IC50: Cricetulus griseus, CHO; for Activity: chinese hamster, cho; in short: as §1
CHO [4] = assay: Activation of OATP1B3 haplotype 1 (unknown origin) expressed in CHO cells assessed as increase of [3H]estradiol 17beta-glucuronide at 50 uM after 20 seconds relative to control; assay type: cell-based; details: Homo sapiens
In short: (§2)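 Uptake in stably transfected CHO cells grown with 10% FBS. Test compound at 50 μM with 1% DMSO as control. Substrates 0.1 μM E3S or E17βG for 20 s, or 0.5 μM DHEAS for 5 min, all at 37 °C. Net OATP uptake is taken as the wild-type CHO signal subtracted. Values are percent of DMSO control, mean ± SEM of one representative of three experiments.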

CHO [5] = assay: Inhibition of OATP1B3 haplotype 1 (unknown origin) expressed in CHO cells assessed as reduction of [3H]dehydroepiandrosterone sulfate at 50 uM after 5 mins; assay type: cell-based; details: Homo sapiens; in short: as §2
CHO [6] = assay: Inhibition of OATP1B1*1b (unknown origin) expressed in CHO cells assessed as reduction of [3H]dehydroepiandrosterone sulfate at 50 uM after 5 mins; assay type: cell-based; details: Homo sapiens; in short: as §2
CHO [7] = assay: Inhibition of OATP1B1*1b (unknown origin) expressed in CHO cells assessed as reduction of [3H]estradiol 17beta-glucuronide at 50 uM after 20 seconds; assay type: cell-based; details: Homo sapiens; in short: as §2
CHO [8] = assay: Inhibition of OATP1B1*1b (unknown origin) expressed in CHO cells assessed as reduction of [3H]estrone-3-sulfate at 50 uM after 20 seconds; assay type: cell-based; details: Homo sapiens; in short: as §2
CHO [9] = assay: Induction of apoptosis in CHO cells expressing OATP1B3 haplotype 1 at 10 uM after 48 hrs using propidium iodide and FITC Annexin V staining by flow cytometry; assay type: functional, Cricetulus griseus
In short: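 Seeded at 90 000 cells/well for 24 h, then 5 mM sodium butyrate for 24 h, then 10 μM compound for 48 h. Medium and washes pooled with trypsinized cells, spun at 300g for 5 min. Stained with FITC Annexin V plus 4 μg/mL propidium iodide for 20 min in the dark, then flow cytometry. DMSO control; three independent experiments averaged.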

CHO [10] = assay: Inhibition of OATP1B3 haplotype 1 (unknown origin) expressed in CHO cells assessed as reduction of [3H]estradiol 17beta-glucuronide at 50 uM after 20 seconds; assay type: cell-based; details: Homo sapiens; in short: as §2
CHO [11] = assay: Inhibition of OATP1B3 haplotype 1 (unknown origin) expressed in CHO cells assessed as reduction of [3H]estrone-3-sulfate at 50 uM after 20 seconds; assay type: cell-based; details: Homo sapiens; in short: as §2
CHO [12] = assay: Cell cycle arrest in CHO cells expressing OATP1B3 haplotype 1 assessed as accumulation at G0/G1 phase at 10 uM after 48 hrs using propidium iodide staining by flow cytometry; details: Cricetulus griseus
CHO [13] = assay: Activation of OATP1B3 haplotype 1 (unknown origin) expressed in CHO cells assessed as increase at 50 uM after relative to control; details: Homo sapiens
CHO [14] = assay: Cell cycle arrest in CHO cells expressing OATP1B3 haplotype 1 assessed as accumulation at G0/G1 phase at 1 uM after 48 hrs using propidium iodide and FITC Annexin V staining by flow cytometry; assay type: functional, cell-based; details: Cricetulus griseus
In short: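 Cells plated at 90 000/well for 24 h, held 36 h serum-free to synchronize in G0, induced 24 h with 5 mM sodium butyrate, then compound for 48 h. Fixed in 70% ice-cold ethanol at 4 °C overnight, then 40 min in PBS with 25 μg/mL RNase and 12.5 μg/mL propidium iodide. DNA content by flow cytometry; two independent experiments averaged.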

CHO [15] = assay: Induction of apoptosis in CHO cells expressing OATP1B3 haplotype 1 at 1 uM after 48 hrs using propidium iodide and FITC Annexin V staining by flow cytometry; assay type: functional, Cricetulus griseus
In short: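 Wild-type and OATP1B3 CHO cells plated at 90 000/well for 24 h, induced 24 h with 5 mM sodium butyrate, then compound 48 h (DMSO control). Medium and trypsinized cells pooled, spun 5 min at 300g, PBS-washed. Stained 20 min in the dark with FITC Annexin V and 4 μg/mL propidium iodide, then flow cytometry. Two independent experiments, values averaged.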

Plasma = assay: Plasma concentration in human at 1600 mg; assay type: ADME, cell-free
Albumin [16] = molecular target: T1, Albumin (Homo sapiens, UniProt P02768); assay: Binding affinity to human serum albumin at 1 uM; assay type: ADME; details: isolated protein
T1 sequence (P02768 whole entry): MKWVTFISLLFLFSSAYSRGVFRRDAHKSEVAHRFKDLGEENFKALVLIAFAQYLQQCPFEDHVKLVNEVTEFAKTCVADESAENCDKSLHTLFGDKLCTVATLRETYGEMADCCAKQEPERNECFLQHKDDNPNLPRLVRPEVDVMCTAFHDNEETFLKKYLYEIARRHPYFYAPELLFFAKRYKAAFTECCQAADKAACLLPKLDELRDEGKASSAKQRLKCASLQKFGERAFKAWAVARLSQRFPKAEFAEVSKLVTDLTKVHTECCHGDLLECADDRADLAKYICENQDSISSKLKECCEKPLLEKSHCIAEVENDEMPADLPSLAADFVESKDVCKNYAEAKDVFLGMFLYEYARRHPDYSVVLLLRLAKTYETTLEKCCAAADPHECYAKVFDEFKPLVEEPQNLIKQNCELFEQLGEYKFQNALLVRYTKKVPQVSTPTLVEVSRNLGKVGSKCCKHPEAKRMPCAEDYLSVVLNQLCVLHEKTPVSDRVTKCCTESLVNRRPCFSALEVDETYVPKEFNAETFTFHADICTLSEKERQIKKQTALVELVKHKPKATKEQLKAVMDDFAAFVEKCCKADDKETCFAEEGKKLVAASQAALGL

Albumin [17] = molecular target: T1, Albumin; assay: Binding affinity to human serum albumin at 10 uM; assay type: ADME; details: isolated protein
CHO [18] = assay: Cytotoxicity against CHO cells expressing OATP1B3 haplotype 1 after 48 hrs by […] CellTiter-Glo assay relative to wild type CHO cells; assay type: functional, Cricetulus griseus
In short: (§3)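 CHO cells stably expressing OATP1B1*1b or OATP1B3, and wild-type CHO, in DMEM with 10% FBS. Seeded at 1600 cells/well and cultured 24 h. Then 24 h with 5 mM sodium butyrate to induce expression, then graded compound concentrations for 48 h. Viability read by CellTiter-Glo as percent of DMSO control. IC50 from mean ± SEM of at least three independent experiments.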

CHO [19] = assay: Cytotoxicity against CHO cells expressing OATP1B1*1b after 48 hrs by […] CellTiter-Glo assay relative to wild type CHO cells; assay type: functional, Cricetulus griseus; in short: as §3

Row | Compound | IC50 (CHO [1]) | IC50 (CHO [2]) | inhibition (CHO [5]) | inhibition (CHO [6]) | inhibition (CHO [7]) | inhibition (CHO [8]) | Activity (CHO [3]) | inhibition (CHO [10]) | inhibition (CHO [11]) | Activity (CHO [2]) | further results
1 | CCCOc1cc(O)cc2oc(-c3ccc(O)c(O)c3)c(O)c(=O)c12 | 11.8 µM | 42.6 µM | Active | Active | Active | Active | – | – | – | – | IC50 (CHO [3]): 111 µM; fold change (FC) (CHO [4]): 3
2 | O=C(Oc1c(-c2ccc(O)c(O)c2)oc2cc(O)cc(O)c2c1=O)c1cc(O)c(O)c(O)c1 | 3.8 µM | 3.5 µM | Active | Active | Active | Active | Non-toxic | Active | Active | – | Activity (CHO [9]): 32%; Activity (CHO [12]): inactive
3 | NCCCOc1cc(-c2oc3cc(O)cc(O)c3c(=O)c2O)ccc1O | – | – | Active | – | – | – | Non-toxic | Active | Active | inactive | Activity (CHO [1]): inactive
4 | Nc1ccc(C(=O)Oc2c(-c3ccc(O)c(O)c3)oc3cc(O)cc(O)c3c2=O)cc1O | 4.1 µM | – | Active | Active | Active | Active | Non-toxic | Active | Active | inactive | Activity (CHO [9]): 70%; Activity (CHO [12]): inactive
5 | Nc1cc(C(=O)Oc2c(-c3ccc(O)c(O)c3)oc3cc(O)cc(O)c3c2=O)ccc1O | – | – | – | – | – | – | Non-toxic | – | – | inactive | Activity (CHO [1]): inactive; Activity (CHO [13]): Active
6 | O=C(O[C@@H]1Cc2c(O)cc(O)cc2O[C@@H]1c1cc(O)c(O)c(O)c1)c1cc(O)c(O)c(O)c1 [EPIGALOCATECHIN GALLATE] | 3.2 µM | 7.7 µM | – | – | – | – | – | – | – | – | Activity (CHO [14]): Active; Activity (CHO [15]): 15%; concentration (Plasma): 11.3 µM; Activity (Albumin [16]): 99%; Activity (Albumin [17]): 85%; fold change (FC) (CHO [18]): 85; fold change (FC) (CHO [19]): 35; IC50 (CHO [3]): 271 µM
7 | O=C(Oc1cc(-c2oc3cc(O)cc(O)c3c(=O)c2O)ccc1O)c1cc(O)c(O)c(O)c1 | 6.8 µM | 7.9 µM | Active | Active | Active | Active | Non-toxic | Active | Active | – | –

— ChEMBL document CHEMBL2331369, “Transport by OATP1B1 and OATP1B3 enhances the cytotoxicity of epigallocatechin 3-O-gallate and several quercetin derivatives” (J Nat Prod, 2013)
